From PMC10905627 (Oncogene, 2018)
Where two headings read alike, the source gives them in different places. Peptide text beside a SMILES is read from it. * marks the point of attachment. Cbz = O=C(OCc1ccccc1)*; CH2F = FC*

Key:
[1] = molecular target: T1, ALK3/BMPR1A (Homo sapiens, UniProt P36894); conditions: read-out: IC50 ALK3/BMPR1A; previously reported; cited from earlier work
[2] = cited from earlier work
[3] = molecular target: T2, ALK6/BMPR1B (Homo sapiens, UniProt O00238); conditions: read-out: IC50 ALK6/BMPR1B; previously reported; cited from earlier work
T2 sequence (O00238 14-502): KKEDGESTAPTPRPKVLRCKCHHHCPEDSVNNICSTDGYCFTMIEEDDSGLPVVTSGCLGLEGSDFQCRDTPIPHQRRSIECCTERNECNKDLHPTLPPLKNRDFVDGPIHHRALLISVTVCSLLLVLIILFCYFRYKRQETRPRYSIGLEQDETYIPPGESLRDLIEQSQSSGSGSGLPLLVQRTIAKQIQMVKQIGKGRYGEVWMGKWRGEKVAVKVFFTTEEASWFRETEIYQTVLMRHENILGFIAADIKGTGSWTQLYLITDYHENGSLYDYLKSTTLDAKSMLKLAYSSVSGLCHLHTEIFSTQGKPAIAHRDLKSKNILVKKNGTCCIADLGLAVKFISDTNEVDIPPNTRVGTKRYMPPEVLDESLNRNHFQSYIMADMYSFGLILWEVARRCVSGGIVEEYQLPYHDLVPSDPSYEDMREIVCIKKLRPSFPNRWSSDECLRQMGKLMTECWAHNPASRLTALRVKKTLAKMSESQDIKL

[4] = system: Id1, TAK1, XIAP in H1299 tumors; conditions: similar doses; cited from earlier work
[5] = molecular target: T3, BMPR2 (Homo sapiens, UniProt Q13873); conditions: read-out: IC50 BMPR2; previously reported; cited from earlier work
T3 sequence (Q13873 27-1038): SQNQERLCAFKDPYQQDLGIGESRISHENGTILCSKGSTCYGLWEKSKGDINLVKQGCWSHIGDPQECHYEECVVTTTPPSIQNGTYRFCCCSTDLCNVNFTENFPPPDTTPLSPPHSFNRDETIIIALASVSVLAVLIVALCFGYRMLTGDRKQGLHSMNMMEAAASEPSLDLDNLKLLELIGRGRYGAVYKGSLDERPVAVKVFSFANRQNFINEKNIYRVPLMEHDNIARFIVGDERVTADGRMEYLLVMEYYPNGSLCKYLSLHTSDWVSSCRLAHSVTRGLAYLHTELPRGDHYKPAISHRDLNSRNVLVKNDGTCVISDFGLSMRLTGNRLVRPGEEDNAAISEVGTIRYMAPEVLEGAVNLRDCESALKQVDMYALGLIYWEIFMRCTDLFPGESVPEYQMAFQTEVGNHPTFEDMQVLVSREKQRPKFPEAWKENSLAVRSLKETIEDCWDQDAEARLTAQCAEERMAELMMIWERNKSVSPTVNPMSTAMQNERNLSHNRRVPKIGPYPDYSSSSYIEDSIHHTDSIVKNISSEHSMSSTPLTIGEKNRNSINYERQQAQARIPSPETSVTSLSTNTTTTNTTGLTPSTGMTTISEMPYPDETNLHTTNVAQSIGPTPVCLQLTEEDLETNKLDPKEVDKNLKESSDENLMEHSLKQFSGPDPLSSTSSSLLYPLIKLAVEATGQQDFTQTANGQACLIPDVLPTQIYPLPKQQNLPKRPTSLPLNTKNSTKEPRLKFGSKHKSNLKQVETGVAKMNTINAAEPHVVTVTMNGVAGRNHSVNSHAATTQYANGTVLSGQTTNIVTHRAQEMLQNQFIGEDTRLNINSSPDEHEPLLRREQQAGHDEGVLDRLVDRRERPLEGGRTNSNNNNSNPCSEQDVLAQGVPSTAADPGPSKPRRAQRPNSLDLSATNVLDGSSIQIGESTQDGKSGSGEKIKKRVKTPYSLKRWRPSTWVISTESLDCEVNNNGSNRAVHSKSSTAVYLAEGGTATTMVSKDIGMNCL

[6] = LCMS of stored solid sample; type: physicochemical; conditions: stored as a solid in a desiccator for 4 months
[7] = system: H1299 lung cancer cells; test: Cell viability; type: cell-based, human; conditions: for cell death, JL5 compared with DMH2: H1299, 2.5 μM, 3 days; for effect on JL5-induced cell death: H1299, pretreated 1 h, then JL5 3 days
[8] = molecular target: T4, ALK2/ACVR1 (Homo sapiens, UniProt Q04771); conditions: read-out: IC50 ALK2/ACVR1; previously reported; cited from earlier work
T4 sequence (Q04771 21-509): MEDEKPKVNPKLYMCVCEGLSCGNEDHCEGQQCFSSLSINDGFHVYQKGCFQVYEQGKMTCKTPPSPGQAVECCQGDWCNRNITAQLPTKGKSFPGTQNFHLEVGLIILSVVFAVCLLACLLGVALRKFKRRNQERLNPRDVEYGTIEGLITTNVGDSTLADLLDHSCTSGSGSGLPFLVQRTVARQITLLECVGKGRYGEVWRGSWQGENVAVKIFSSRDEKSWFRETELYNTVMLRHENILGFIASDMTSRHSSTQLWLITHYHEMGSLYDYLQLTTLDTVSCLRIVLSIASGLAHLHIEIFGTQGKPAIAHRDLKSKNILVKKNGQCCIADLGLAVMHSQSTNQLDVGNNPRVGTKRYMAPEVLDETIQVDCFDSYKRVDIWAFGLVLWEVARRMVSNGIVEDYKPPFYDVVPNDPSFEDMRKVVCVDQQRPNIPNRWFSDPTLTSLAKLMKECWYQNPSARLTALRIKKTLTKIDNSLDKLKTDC

[9] = Metabolic stability in mouse liver microsomes; type: in vitro ADME
[10] = molecular target: T2, ALK6/BMPR1B; test: IC50 kinase assay ALK6; type: biochemical; conditions: ATP 10 μM
[11] = molecular target: T1, ALK3/BMPR1A; test: IC50 kinase assay ALK3; type: biochemical; conditions: ATP 10 μM
[12] = system: H1299 tumors; test: H1299 tumor xenografts in NSG mice without immune cells; type: in vivo, mouse
[13] = system: H1299 cells; test: TUNEL assay; type: cell-based, human; conditions: H1299, 24 h
[14] = system: H1299 tumors; test: H1299 tumor xenografts in humanized NSG mice; type: in vivo, mouse
[15] = Pharmacokinetics in BALB/c mice; type: in vivo, mouse
[16] = system: caspase-3, PARP in H1299 cells; test: Western blot of activated caspase-3 and PARP; type: cell-based, human; conditions: H1299, 3 days
Procedure, shortened: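 H1299 cells treated with test compound, and total protein quantified by BCA. Lysates separated by SDS-PAGE onto nitrocellulose and blocked at least 2 h. Probed overnight at 4 °C with rabbit monoclonal anti-activated caspase-3 and anti-PARP, with actin or GAPDH as loading control. Secondary antibody 1 h at room temperature, then enhanced chemiluminescence detection.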

[17] = system: Id1 promoter; test: Id1-luciferase reporter assay in H1299 cells; type: cell-based, human; conditions: H1299 cells stably expressing reporter, 48 h
Procedure, shortened: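 H1299 cells stably carrying an Id-1 promoter–luciferase reporter were exposed to test compound for 48 h. Cells were then lysed and luminescence read on a luminometer. The experiment was run twice.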

[18] = molecular target: T4, ALK2/ACVR1; test: IC50 kinase assay ALK2; type: biochemical; conditions: ATP 10 μM
[19] = system: H1299 cells; test: Annexin V / 7-AAD staining; type: cell-based, human; conditions: H1299, 2.5 μM, 48 h, vs DMSO
Procedure, shortened: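 H1299 cells in six-well plates exposed to DMSO or test compound at 2.5 μM for 48 h. They were then stained with labeled Annexin V and 7-AAD per kit instructions and analysed by flow cytometry. 7-AAD-positive, Annexin V-negative cells counted as necrotic. Experiments run at least 3 times.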

[20] = system: A549 cells; test: Cell growth A549; type: cell-based, human; conditions: A549, activating K-Ras mutation
Procedure, shortened: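 A549 cells grown in DMEM with 5% FBS, seeded in six-well plates and exposed to test compound from the following day for the set time. Live and dead cells were counted on a Vi-CELL analyser by trypan blue exclusion, 500 cells per sample.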

[21] = molecular target: T5, ALK5/TGFβR1 (Homo sapiens, UniProt P36897); conditions: read-out: IC50 ALK5/TGFβR1; ATP 10 μM
T5 sequence (P36897 34-503): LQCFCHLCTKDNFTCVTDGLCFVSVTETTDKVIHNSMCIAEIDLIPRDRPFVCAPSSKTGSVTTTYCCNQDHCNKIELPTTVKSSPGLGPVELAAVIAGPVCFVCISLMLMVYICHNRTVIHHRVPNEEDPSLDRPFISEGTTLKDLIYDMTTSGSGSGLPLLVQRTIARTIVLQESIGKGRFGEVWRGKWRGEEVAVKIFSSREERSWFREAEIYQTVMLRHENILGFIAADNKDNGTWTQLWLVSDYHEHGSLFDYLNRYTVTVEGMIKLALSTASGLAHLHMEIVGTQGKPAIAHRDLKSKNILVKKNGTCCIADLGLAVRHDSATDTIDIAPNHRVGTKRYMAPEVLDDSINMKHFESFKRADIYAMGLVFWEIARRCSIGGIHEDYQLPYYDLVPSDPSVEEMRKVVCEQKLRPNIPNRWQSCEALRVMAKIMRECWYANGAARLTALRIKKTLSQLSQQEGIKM

[22] = Toxicity studies in NSG mice; type: in vivo
[23] = molecular target: T3, BMPR2; test: IC50 kinase assay BMPR2; type: biochemical
[24] = system: Id1, TAK1, XIAP in H1299 tumors; test: Western blot of BMP downstream targets in H1299 tumor xenografts; type: in vivo, mouse; conditions: NSG mice, 4 days
Procedure, shortened: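 Xenografts made by intradermal flank injection of 2 million H1299 cells into NSG mice. At about 4 mm × 4 mm, mice received test compound at 3 or 10 mg/kg twice daily, or DMSO, for four days. Tumor protein (BCA-quantified) run on SDS-PAGE and blotted to nitrocellulose. Probed with anti-Id1, anti-pTAK1 and anti-XIAP (primary overnight at 4 °C), then ECL detection.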

[25] = treatment day 21, IHC image analysis
[26] = NSG mice, IP 3 mg/kg, 10 mg/kg twice daily for 4 days

T1 sequence (P36894 24-532): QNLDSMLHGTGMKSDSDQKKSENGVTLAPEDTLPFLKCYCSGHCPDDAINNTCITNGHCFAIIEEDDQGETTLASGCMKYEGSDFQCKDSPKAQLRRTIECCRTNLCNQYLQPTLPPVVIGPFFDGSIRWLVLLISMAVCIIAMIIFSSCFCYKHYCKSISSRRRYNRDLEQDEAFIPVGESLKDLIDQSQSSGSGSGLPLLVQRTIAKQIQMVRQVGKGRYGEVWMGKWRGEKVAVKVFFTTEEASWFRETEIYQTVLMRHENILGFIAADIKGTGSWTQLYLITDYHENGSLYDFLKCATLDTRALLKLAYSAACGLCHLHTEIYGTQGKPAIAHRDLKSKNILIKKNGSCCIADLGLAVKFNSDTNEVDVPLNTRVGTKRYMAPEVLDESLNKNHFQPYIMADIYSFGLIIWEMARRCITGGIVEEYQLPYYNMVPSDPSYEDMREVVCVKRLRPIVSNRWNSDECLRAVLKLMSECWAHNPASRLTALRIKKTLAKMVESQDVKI

## c1ccc2c(-c3cnn4cc(-c5ccc(OCCN6CCOCC6)cc5)cnc34)ccnc2c1 [DMH2]
[1]
  IC50: 92 nM
[2]; i.v.
  AUCinf: 487 ng·h/mL
  AUClast: 485 ng·h/mL
  CL: 68 mL/min/kg
  T1/2: 57 min
  Vss: 0.95 L/kg
[2]; p.o.
  AUCinf: 729 ng·h/mL
  AUClast: 707 ng·h/mL
  C0/Cmax: 684 ng/mL
[2]; stated in discussion
  half-life: 60 min
[3]
  IC50: 43 nM
[4]
  downregulation of Id1, pTAK1, XIAP in tumor xenografts: did not downregulate Id1, pTAK1, or XIAP
[5]
  IC50: 7950 nM
[6]
  chemical stability on storage (LCMS): revealed a phenolic byproduct due to morpholine side-chain hydrolysis
[7]
  cell death, JL5 compared with DMH2: same amount of cell death
[8]
  IC50: 23 nM
[9]
  ClearanceINT: 250 mL/min/kg

## c1ccc2c(-c3cnn4cc(-c5ccc(OCCN6CCCCC6)cc5)cnc34)ccnc2c1 [JL5]
[10]
  IC50 ALK6/BMPR1B: single digit nanomolar
[10]; read-out: IC50 ALK6/BMPR1B
  IC50: 2 nM
[11]
  IC50 ALK3/BMPR1A: single digit nanomolar
[11]; read-out: IC50 ALK3/BMPR1A
  IC50: < 5 nM
[12]; 10 mg/mL, from treatment day 5 to day 14
  regression in tumor size: ~ 35%
[12]; after 21 days of treatment
  tumor cell death or proliferation (H&E, Ki67): No significant differences
[13]
  DNA double-stranded breaks (TUNEL): induces DNA double-stranded breaks
[14]; 10 mg/kg twice daily, 13 days
  size and weight of tumors vs vehicle control: significant difference in the size and weight
[14]; 10 mg/kg twice daily, from treatment day 7 to day 12
  regression in tumor size: ~ 35%
[14]; 13 days, H&E image analysis
  necrotic cells compared to control tumors: twice the number of necrotic cells
[14]; 21 days
  cell death by H&E staining: no noteworthy histomorphological differences
  proliferation of tumor cells (Ki67): significant reduction in proliferation
[14]; [25]
  increase in CD3+ cells within tumor vs DMSO control: 67%
  increase in CD4+ cells within tumor vs DMSO control: 80%
[15]; i.v., 2 mg/kg
  AUCinf: 381 ng·h/mL
  AUClast: 349 ng·h/mL
  C0/Cmax: 568 ng/mL
  CL: 194 mL/min/kg
  T1/2: 34.2 min
  Vss: 8.78 L/kg
[15]; p.o.
  AUCinf: 1,645 hr×ng/mL
  AUClast: 1,605 hr×ng/mL
  C0/Cmax: 1,282 ng/mL
[16]
  activation of caspase-3 and cleavage of PARP: induced the activation of caspase-3 and cleavage of PARP
[17]
  expression of the Id1-luciferase reporter: dose-related decrease
[18]
  IC50 ALK2/ACVR1: single digit nanomolar
[18]; read-out: IC50 ALK2/ACVR1
  IC50: 1 nM
[19]
  percentage of cells in late apoptosis / necrosis (Annexin V, 7-AAD): significant increase in the percentage of cells in late stages of apoptosis as well as necrosis
[7]
  cell death, JL5 compared with DMH2: same amount of cell death
[7]; H1299, 7 days
  dead and live cells vs DMSO control: majority of the H1299 cells treated with JL5 were dead
[20]
  growth of A549 cells: suppressed growth
[9]
  ClearanceINT: 129 mL/min/kg
  intrinsic clearance lower than that of DMH2: 48%
[21]
  IC50: 440 nM
[22]; 21-day studies, 10 mg/kg intraperitoneal twice daily
  signs of toxicity (anorexia, lethargy, loss of weight): no signs of toxicity
[22]; [26]
  blood chemistry screen vs DMSO: no significant difference
  histological examination of livers, lungs, kidneys: did not reveal any evidence of toxicity
  systemic toxicity (loss of appetite, anorexia, lethargy): no evidence of systemic toxicity
[23]; read-out: IC50 BMPR2, ATP 10 μM
  IC50: 8510 nM
[23]; read-out: IC50 for the BMP type II receptor BMPR2
  IC50: ~8000 nM
[24]; 3 mg/mL
  expression of Id1 in tumors: feedback increase in the expression of Id1
[24]; 10 mg/kg
  protein expression of Id1, TAK1, XIAP in tumors: decreased protein expression of Id1 and TAK1 but not XIAP

## COC(=O)C[C@H](NC(=O)[C@H](C)NC(=O)[C@@H](NC(=O)OCc1ccccc1)C(C)C)C(=O)CF [Z-VAD-FMK] (Cbz-Val-Ala-Asp(OMe)-CH2F)
[7]
  effect on JL5-induced cell death: partially inhibited

## CN1C(=O)C(Cc2c[nH]c3ccccc23)NC1=S (stereo not shown) [necrostatin-1]
[7]
  effect on JL5-induced cell death: had no effect
